Compound activity as filed in PubChem BioAssay.
This is a sample that favours compounds with a hit; in the whole collection about 1.2% have one here.
Rad51 HR inh – blocks human Rad51 in homologous recombination; Q06609; hRad51 DNA strand exchange, fluorescence dequenching; inhibition, % at 10 µM; 0.085% of 200,000 active;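 active means inhibition above 40% at the single screening dose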;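 further: 0% = DMSO control wells and 100% = blanks with heterologous ssDNA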
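System: human Rad51 nucleoprotein filaments preassembled on unlabelled ssDNA. Reagent: labelled 47-mer dsDNA for strand exchange. Schedule: 30-min compound preincubation and 15-min exchange, both room temperature. Measured by: FRET fluorescence dequenching, excitation 485 nm, emission 520 nm. Read-out: Fluorescence-based percent inhibition, control- and blank-normalised. Benchmarks: plate controls and plate blanks.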
FID counter – displaces DNA intercalator in HCV helicase counter-screen. DNA fluorescent intercalator displacement, fluorescence. inhibition, % at 7.9 µM. 0.17% of 290,000 active. AID 1845; in the data active means inhibition above about 37%;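 further: 0% = vehicle and 100% = reference compound; higher means more ethidium bromide displaced from hairpin DNA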
RBBP9 inh – blocks human serine hydrolase RBBP9. O75884. recombinant RBBP9, FP-Rh probe fluorescence polarization. inhibition, % at 7.94 µM. 0.2% of 220,000 active;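 active means inhibition above the campaign mean of all tested compounds plus 3 SD, cut at about 14% in these data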;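 further: plate controls were DMSO wells with RBBP9 for no effect and wells lacking RBBP9 protein for full effect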
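Test system: recombinant human RBBP9; Timing: 30 min then 45 min, 25 °C; Detection: fluorescence polarization; Control set: RBBP9 with DMSO as uninhibited control, no-protein wells as full inhibition; Compound dosing: one concentration, 7.94 µM nominal, 0.794% DMSO; Probe or stimulus: FP-Rh activity-based probe, 375 nM before mixing.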
Wee1 degr inh – human Wee1 degradation inhibition, primary screen | P30291 | HeLa Luc-Wee1K328M stability, luciferase luminescence; 100% = proteasome inhibitor MG132 effect | reporter increase, % at 5 µM | 1.2% of 220,000 active | AID 1321;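 active means activation above the mean of all tested compounds plus 3 SD, set per screening run, cut at about 8.8% in these data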;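 further: cells exposed to compound for 20 h before luminescence read; 0% = DMSO alone and 100% = MG132 at 30 µM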
Target sequence (P30291 whole entry K328M): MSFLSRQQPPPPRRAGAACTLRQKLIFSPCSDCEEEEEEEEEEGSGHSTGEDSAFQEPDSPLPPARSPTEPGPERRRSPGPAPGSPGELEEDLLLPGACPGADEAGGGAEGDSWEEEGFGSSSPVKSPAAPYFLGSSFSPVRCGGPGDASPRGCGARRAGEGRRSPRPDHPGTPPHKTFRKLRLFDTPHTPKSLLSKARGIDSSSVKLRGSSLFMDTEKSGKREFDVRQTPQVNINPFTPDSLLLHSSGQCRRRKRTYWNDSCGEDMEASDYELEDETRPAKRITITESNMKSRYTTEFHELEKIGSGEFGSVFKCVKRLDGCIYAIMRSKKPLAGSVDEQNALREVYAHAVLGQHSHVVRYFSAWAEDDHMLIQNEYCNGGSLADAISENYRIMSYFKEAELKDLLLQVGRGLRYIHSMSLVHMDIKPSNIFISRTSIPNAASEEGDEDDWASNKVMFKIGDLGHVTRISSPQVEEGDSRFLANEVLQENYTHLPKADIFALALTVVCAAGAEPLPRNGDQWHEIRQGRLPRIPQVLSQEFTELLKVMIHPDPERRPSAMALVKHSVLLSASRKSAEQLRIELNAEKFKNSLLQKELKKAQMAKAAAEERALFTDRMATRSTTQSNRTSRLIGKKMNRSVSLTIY
Numbers without * were called inactive; nt = not tested or not shown; ! = a repeat was not active.

SMILES | Rad51 HR inh | FID counter | RBBP9 inh | Wee1 degr inh
Cc1ccc(N=C(N(C)C)P(=O)(N(C)C)N(C)C)cc1 | -3 | 56* | 1 | 1
CCC(=NCC1CCCO1)c1c(O)n(Cc2ccccc2)c(=O)[nH]c1=O (stereo not given) | -3 | -13 | -7 | 0
Cc1nn(C2CCOC(C)(C)C2)c2c1C(c1ccc3c(c1)OCO3)SCC(=O)N2 (stereo not given) | 0 | -22 | -8 | 11*
CN(C)C1(CNC(=O)c2ccc(Cl)c(S(=O)(=O)NCc3ccco3)c2)CCCCC1 | 2 | 5 | -1 | 15*
C[C@]12CC(=CO)C(=O)C[C@@H]1CC[C@@H]1[C@@H]2CC[C@@]2(C)[C@H]1CC[C@]2(C)O | nt | -20 | -2 | -3
COc1cc(CN=C(C)c2c(O)n(C)c(=O)n(C)c2=O)cc(OC)c1 | 20 | -11 | -1 | 9.0*
CC/C(=N\NC(=O)c1ccccc1)c1c(O)n(Cc2ccccc2)c(=O)[nH]c1=O | -48 | -24 | -6 | 10*
O=c1[nH]c(=S)n(C2CC2)c(O)c1/C=N/Nc1cccc2ccccc12 | -2 | 3 | 1 | 8.9*
c1ccc2c(CN3CCOCC3)c[nH]c2c1 | nt | -4 | nt | nt
COC(=O)C(C)NC(=S)N1CC2C[C@@H](C1)Cn1c2cccc1=O (stereo not given in full) | nt | 0 | nt | nt
Cc1nn(Cc2ccccc2)c(C)c1C(=O)NCc1ccccc1F | 44* | -13 | -1 | 1
CCN1CCC(N(C)C2CCCCC2)CC1 | nt | 6 | nt | nt
COc1ccc2c(C)c(CC(=O)N3C[C@H]4C[C@@H](C3)c3cccc(=O)n3C4)c(=O)oc2c1C | nt | -26 | nt | nt
CCCCCSc1cc(OC)c(CCN(C)C)cc1OC | -3 | 37* | -9 | 0
Cc1cc(C(=O)CS(=O)(=O)c2ccccc2)cc(C)c1OC(=O)N(C)C | 1 | -7 | -6 | 10*
CC[N+](C)(CC)CCCCOc1ccc2c(c1)C(=O)c1cc(OCCCC[N+](C)(CC)CC)ccc1-2 | 42* | 88* | -9 | -1
CC1(C)C2CC=C(CN3CCOCC3)C1C2 (stereo not given) | 3 | 91* | 5 | -1
O=[N+]([O-])/C=C1\NCCN1Cc1ccc(Cl)nc1 | 26 | 1 | 3 | 9.6*!
CCCCCSc1cc(O)c(C(CNC)C(C)C)cc1OC (stereo not given) | -5 | 21 | -4 | 1
CCCCCCn1c(=O)c(C(=O)Nc2c(C)n(C)n(-c3ccccc3)c2=O)c(O)c2ccccc21 | 22 | -4 | 5 | 1
O=C1NC(=O)C(CCc2ccncc2)(Cc2ccc3c(c2)OCO3)C(=O)N1CCc1ccccc1 (stereo not given) | 6 | -14 | 9 | 4
CCC1=CCN(CCc2c(C)[nH]c3ccccc23)CC1 | -4 | nt | nt | nt
CN(CCc1nnc(N)s1)[N+](=O)[O-] | 0 | -5 | -7 | 2
O=c1[nH]c(N2CCN(Cc3ccc4c(c3)OCO4)CC2)nc2c1CCC2 | 84* | -12 | -1 | 2
CSc1ncc(/C=C2/C(=O)NC(=O)N(c3ccc(C)cc3)C2=O)cn1 | 6 | -11 | -2 | -1
SMILES | Rad51 HR inh | FID counter | RBBP9 inh | Wee1 degr inh
O=c1c(C=Nc2cccnc2Cl)c(O)n(CCCCl)c(=O)n1C1CCCCC1 | nt | -16 | -7 | 8
CCOc1ccc(N2C(=O)NC(=O)/C(=C/c3cnc(SC)nc3)C2=O)cc1 | -4 | -19 | -11 | 10*
O=c1c2ccccc2[nH]c(=S)n1-c1cccnc1 | 10 | -4 | 0 | 9.7*
CN1CCC(N(C)c2nc(-c3ccc([N+](=O)[O-])cc3)nc3ccccc23)CC1 | nt | 46* | -2 | -2
COc1ccc(C2SCC(=O)Nc3c2c(C)nn3C2CCOC(C)(C)C2)cc1 (stereo not given) | 2 | -22 | -6 | 0
Cc1ccc2[nH]c(=S)n(-c3cccnc3)c(=O)c2c1 | 14 | -1 | -2 | -4
CN1C(=O)NC(=O)/C(=C/c2ccc(C(=O)O)cc2)C1=O | 0 | 1 | -11 | -1
Fc1ccccc1N1CCN(Cc2ccc3c(c2)OCO3)CC1 | -2 | 4 | 5 | -4
Cc1ccc(/C=C2/C(=O)NC(=O)N(C)C2=O)cc1 | -6 | -2 | -5 | 8.9*
O=c1[nH]c(=S)n(C2CC2)c(O)c1/C=N/Nc1ccccc1 | -20 | -4 | -9 | 2
CCCC(CCC)C(=O)OC[N+](C)(C)CCOC(=O)C(O)(c1ccccc1)C1CCCC1 (stereo not given) | -10 | 41* | -8 | -5
CC(=NCc1ccc(F)cc1)c1c(O)n(C)c(=O)n(C)c1=O | -12 | -5 | -5 | -1
C[n+]1c(-c2ccccc2)c2cc(N)ccc2c2ccc(N)cc21 | nt | 38* | nt | nt
